One molecule from ChEMBL document CHEMBL4725347, “Discovery of a Monoiodo Aza-BODIPY Near-Infrared Photosensitizer: in vitro and in vivo Evaluation for Photodynamic Therapy” (J Med Chem, 2020) can be followed below.

The nature of data set [1]: Absorption property of the compound in chloroform assessed as hypsochromic shift by measuring maximum absorption wavelength by UV-visible spectrophotometric method. Format: physicochemical. Put shortly: (§1)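 Electronic absorption spectra recorded by UV-visible spectrophotometry at room temperature. Solvents were chloroform, isopropanol, acetonitrile, DMF, and PBS buffer containing 1% Cremophor EL/1,2-propanediol (10:3, v:v). Chloroform data were referenced to the non-halogenated parent dye.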

Data set [2] is described as follows: Absorption property of the compound in isopropanol assessed as absorption coefficient by UV-visible spectrophotometric method. It is filed as physicochemical. The essentials:
as §1

Data set [3] in a line: Drug uptake in endoplasmic reticulum of human HeLa cells at 5 uM incubated for 2 hrs under dark condition by ER tracker green dye based laser confocal microscopic analysis. It is filed as ADME, subcellular. Put shortly:
(§2)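 HeLa cells adhered overnight on glass-bottom dishes and were loaded with 5 μM compound in the dark for 2 h. After PBS washes, cells were stained with Mito-Tracker Green FM 250 nM for 30 min, Lyso-Tracker Green 160 nM for 30 min, or ER-Tracker Green 2 μM for 45 min. Confocal imaging: trackers excited at 488 nm, collected 500–560 nm; compound excited at 633 nm, collected 650–740 nm.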

The nature of data set [4]: Drug uptake in Balb/c nu/nu mouse xenografted with human HeLa cells at 2 mg/kg, iv measured over 10 hrs by fluorescence imaging analysis. Format: ADME, organism-based. The following applies: in vivo. Put shortly:
(§3)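 Female Balb/c nu/nu mice bore subcutaneous HeLa tumors (5×10^6 cells, right back) and received 2 mg/kg via tail vein. Living mice were imaged under isoflurane at time points (ex 680/em 720 nm, 1 s exposure). At set times mice were euthanized and heart, liver, spleen, lungs, kidneys and tumor imaged ex vivo; ROI quantified, mean ± SD, n = 3.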
Background: A xenograft is tissue or cells of one species grown in another, often human tumour cells in immunodeficient mice.

The nature of data set [5]: Photostability of the compound in isopropanol assessed as compound degradation irradiated with 90 mW/cm2 light. It is filed as physicochemical.
Data set [6] relates to HeLa. The experiment in a line: Induction of reactive oxygen species generation in human HeLa cells incubated for 3 hrs prior to H2DCFDA addition for 20 mins followed by 54 J/cm2 light irradiation by confocal scanning microscopic analysis. It is filed as functional, cell-based. The essentials:
(§4)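 HeLa cells were exposed to 0.004, 0.02, 0.10, 0.5 or 2.5 μM for 3 h, washed, and loaded with H2DCFDA 10 μM in PBS for 20 min at 37 °C. After washing, cells in PBS were irradiated with 54 J/cm² (λ > 590 nm) or kept dark. Fluorescence was read by confocal microscopy and by plate reader (ex 485/em 538 nm).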

The nature of data set [7]: Dark toxicity in human SW480 cells assessed as reduction in cell viability after 3 hrs by MTT assay. It is filed as cell-based. (In general: Tetrazolium assays rely on reduction of a dye to a coloured formazan, in cell work by metabolically active cells.)
For data set [8], the system named is HeLa. The experiment in a line: Induction of apoptosis in human HeLa cells assessed as necrotic cells at 40 nM preincubated for 3 hrs followed by 54 J/cm2 light irradiation and measured after 24 hrs by Annexin-V-FITC/propidium iodide staining based flow cytometry (reference value: 2.8%). It is filed as functional. The essentials: (§5)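 HeLa cells in six-well plates were exposed to compound for 3 h, irradiated (λ > 590 nm), and incubated 24 h at 37 °C. Cells were then harvested, washed with PBS, and stained with annexin V-FITC/PI for 20 min at room temperature before immediate flow cytometry. Untreated, unirradiated cells served as control.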
On the technique in general: A flow cytometer gives signals particle by particle.

The nature of data set [9]: Stability of the compound in PBS containing 1% Cremophor EL/1,2-propanediol (10:3, v:v) system assessed as compound degradation under dark condition. It is filed as physicochemical. The note with it: buffer.
For data set [10], the system named is HeLa. The experiment in a line: Phototoxicity against human HeLa cells assessed as reduction in cell viability preincubated for 3 hrs followed by 54 J/cm2 light irradiation and measured after 24 hrs by MTT assay. The note with it: light or radiation study. Format: functional, cell-based. The essentials: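 PS formulated in PBS containing Cremophor EL/1,2-propanediol (10:3, v:v) after THF removal, filtered, with concentration confirmed by UV-Vis. Cells were grown in DMEM with 10% FBS and seeded at 3×10^3 per well overnight. They were incubated with PS for 3 h, irradiated at λ > 590 nm, kept 24 h at 37 °C, then given MTT (0.5 mg/mL, 4 h) with DMSO solubilization and A490 read-out.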

Data set [11] in a line: Drug uptake in human HeLa cells xenografted Balb/c nu/nu mouse heart at 2 mg/kg, iv measured after 3 hrs by fluorescence imaging analysis. It is filed as ADME, organism-based. The following applies: in vivo. The essentials: as §3
A short description of data set [12]: Drug uptake in Balb/c nu/nu mouse xenografted with human HeLa cells at 2 mg/kg, iv measured up to 3 hrs by fluorescence imaging analysis. Format: ADME, organism-based. The note with it: in vivo. Put shortly:
as §3

The subject of data set [13] is HeLa. The experiment in a line: Induction of reactive oxygen species generation in human HeLa cells at 2.5 uM incubated for 3 hrs prior to H2DCFDA addition for 20 mins followed by 54 J/cm2 light irradiation by microplate reader analysis relative to dark treated cells. Format: functional. Put shortly:
as §4

The test system of data set [14] is HeLa. The experiment in a line: Induction of apoptosis in human HeLa cells assessed as late apoptotic cells at 200 nM preincubated for 3 hrs followed by 27 J/cm2 light irradiation and measured after 24 hrs by Annexin-V-FITC/propidium iodide staining based flow cytometry (reference value: 5.92%). It is filed as functional. The essentials:
as §5

Data set [15] in a line: Photostability of the compound in PBS containing 1% Cremophor EL/1,2-propanediol (10:3, v:v) system assessed as compound degradation irradiated with 90 mW/cm2 light. Format: physicochemical. The note with it: buffer.
In data set [16] the test system is HeLa. The experiment in a line: Induction of apoptosis in human HeLa cells assessed as early apoptotic cells at 40 nM preincubated for 3 hrs followed by 54 J/cm2 light irradiation and measured after 24 hrs by Annexin-V-FITC/propidium iodide staining based flow cytometry (reference value: 0.54%). It is filed as functional. Put shortly:
as §5

The nature of data set [17]: Drug uptake in lysosomes of human HeLa cells at 5 uM incubated for 2 hrs under dark condition by Lyso tracker green dye based laser confocal microscopic analysis. It is filed as ADME, subcellular, Lysosome. The essentials:
as §2

A short description of data set [18]: Toxicity in human HeLa cells xenografted Balb/c nu/nu mouse assessed as body weight loss at 2 mg/kg, iv pretreated for 15 mins followed by 54 J/cm2 light irradiation for 10 mins and measured for 24 days. It is filed as organism-based. The following applies: in vivo, 0.25 h. The essentials:
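Female Balb/c nu/nu mice (18-22 g) carried subcutaneous HeLa cells (about 5×10^6, right back) and were treated on day 7 at a tumor volume of 80-100 mm³. Five mice per group received a tail-vein dose; saline controls were also irradiated. Fifteen minutes later the tumor was irradiated once with a 75 W halogen lamp (590 nm cut-on, 90 mW/cm², 10 min), without anaesthesia. Body weight was recorded every other day.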

Data set [19] relates to HeLa. The experiment in a line: Induction of apoptosis in human HeLa cells assessed as necrotic cells at 200 nM preincubated for 3 hrs followed by 54 J/cm2 light irradiation and measured after 24 hrs by Annexin-V-FITC/propidium iodide staining based flow cytometry (reference value: 2.8%). Format: functional. The essentials:
as §5

The subject of data set [20] is HeLa. The experiment in a line: Induction of apoptosis in human HeLa cells assessed as viable cells at 200 nM preincubated for 3 hrs followed by 54 J/cm2 light irradiation and measured after 24 hrs by Annexin-V-FITC/propidium iodide staining based flow cytometry (reference value: 90.74%). Format: functional. The note with it: light or radiation study, read-out: Activity. The essentials:
as §5

Data set [21] can be described thus: Induction of singlet oxygen generation in N,N-dimethylformamide assessed as relative rate of DPBF degradation to MB at 1 uM irradiated with 90 mW/cm2 halogen light. Format: functional. Put shortly: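 Singlet oxygen generation measured with 1,3-diphenylisobenzofuran (DPBF) as scavenger. The decrease in DPBF absorbance at 411 nm was monitored over time during light irradiation, and the photodegradation rate was calculated.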

Data set [22] is described as follows: Drug uptake in human HeLa cells xenografted Balb/c nu/nu mouse spleen at 2 mg/kg, iv measured within 1 hr by fluorescence imaging analysis. It is filed as ADME, organism-based. The following applies: in vivo. The essentials: as §3

Molecules are shown by their SMILES.

As a reminder, the IC50 is the midpoint of a concentration-inhibition curve. As to `COc1ccc(C2=[N+]3C(=Nc4c(-c5ccccc5)cc(-c5ccc(OC)cc5)n4[B-]3(F)F)C(c3ccccc3)=C2I)cc1`, the Activity in data set [1] is 678 nm; in [2] it was 59300 M⁻¹ cm⁻¹; in the data set with HeLa [6], “Dose-dependent effect”; in the data set with HeLa [8], 1.73%; with HeLa [14], 14.98%; in the data set with HeLa [16] it was 10.68%. Besides, the Activity entry in data set [18] is on record as “Non-Toxic”; in the data set with HeLa [19] it was 2.22%. The Drug uptake entry is “Active” in [3]; “Not Active” in [4]; “Active” in data set [11]; “Active” in [12]; “Active” in data set [17]; “Active” in data set [22]. Also, the results for the Stabilty entry in data set [5], in data set [9] and in data set [15] were “Stable”, “Unstable” and “Stable”, respectively. Also, the half-inhibitory concentration (IC50) at 3 h in data set [7] is over 50000 nM. In addition, in the data set with HeLa [10], the IC50 is 76 nM. Also, the “fold change (FC)” value in the data set with HeLa [13] was 77; in data set [21] it was 1.3. Further, the viability at 0.2 µM in the data set with HeLa [20] was 8.15%.
